Bioassay records: PubChem BioAssay, several laboratories
Apaf-1 inh = inhibitors of human Apaf-1 apoptosome, primary screen, biochemical, DEVD-Rh110 fluorescence, uHTS; Apoptotic protease-activating factor 1 (Homo sapiens), O14727; reconstituted apoptosome caspase-3 activity; inhibition, % at 20 µM; 330,000 compounds, 0.71% hits; AID 489030, 2010; active means inhibition of at least 40% at 20 µM;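 further: plate controls were DMSO wells for no effect and DEVD-CHO caspase inhibitor wells for full effect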
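Material: reconstituted apoptosome with Apaf-1, cytochrome c, caspase-9, procaspase-3, dATP; medium: pH 7.5 Hepes buffer with CHAPS, BSA, DTT; also added: cytochrome c and DEVD-Rh110 substrate; timing: 30 min plus 50 min, RT; signal: Rh110 fluorescence intensity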
PAD4 FP inh = human PAD4 inhibitors, primary screen, biochemical, fluorescence polarization, 1536-well format; recombinant PAD4, RCA probe fluorescence polarization; Protein-arginine deiminase type-4 (Homo sapiens), Q9UM07; inhibition, % at 6.36 µM; 330,000 compounds, 0.41% hits; AID 485272, 2010;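 active means percent inhibition above a cutoff equal to the mean of all tested compounds plus 3 SD, cut at about 15% in these data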;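 further: 0% = PAD4 with RCA probe and DMSO and 100% = probe without PAD4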
GSTO1 inh = inhibitors of recombinant GSTO1, primary screen, counter-screen for RBBP9 inhibitor project, biochemical, fluorescence polarization; inhibition, % at 5.96 µM; AID 1974, 2009; activity-based probe fluorescence polarization; 300,000 compounds, 1.1% hits;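 active means inhibition above the campaign mean inhibition plus 3 SD, cut at about 35% in these data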;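 further: 0% = GSTO1-1 with DMSO and 100% = wells lacking GSTO1-1 enzyme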
Target sequence (P78417 whole entry, looked up): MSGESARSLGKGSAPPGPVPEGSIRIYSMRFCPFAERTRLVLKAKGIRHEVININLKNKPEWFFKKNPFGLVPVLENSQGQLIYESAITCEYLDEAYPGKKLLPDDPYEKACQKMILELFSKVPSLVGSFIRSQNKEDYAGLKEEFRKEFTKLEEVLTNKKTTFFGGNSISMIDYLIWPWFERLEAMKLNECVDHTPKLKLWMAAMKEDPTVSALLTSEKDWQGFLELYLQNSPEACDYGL
TDP2 absorb = human TDP2 enzyme inhibitors, primary screen, biochemical, epi absorbance, recombinant enzyme | T5PNP hydrolysis, p-nitrophenol absorbance 415 nm | inhibition, % at 12.8 µM | 370,000 compounds, 0.34% hits | AID 720702, 2013;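 active means inhibition above the mean of all tested compounds plus 3 SD, set per campaign, cut at about 25% in these data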;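 further: 0% = DMSO with enzyme and 100% = buffer with substrate but no TDP2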
Target sequence (O95551 whole entry, looked up): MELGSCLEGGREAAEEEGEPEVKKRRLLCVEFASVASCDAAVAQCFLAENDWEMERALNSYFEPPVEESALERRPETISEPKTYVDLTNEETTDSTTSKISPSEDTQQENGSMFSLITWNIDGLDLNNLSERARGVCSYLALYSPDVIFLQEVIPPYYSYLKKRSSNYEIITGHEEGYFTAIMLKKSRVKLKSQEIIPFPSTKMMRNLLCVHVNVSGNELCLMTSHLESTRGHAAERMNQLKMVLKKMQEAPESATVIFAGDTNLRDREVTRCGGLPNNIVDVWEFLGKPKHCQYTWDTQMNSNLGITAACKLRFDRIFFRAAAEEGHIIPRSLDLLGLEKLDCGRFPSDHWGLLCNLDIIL
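Incubation: 2 h at 37 °C; Test system: recombinant human TDP2; Quantity: enzyme 120 nM; Read-out basis: percent inhibition; Medium: 50 mM Tris-HCl pH 7.5 with Mg2+, KCl, DTT, BSA; Repeats: single replicate; Compound: 12.8 µM single point, 1% DMSO; Signal: epi absorbance; Reagent: 5 mM T5PNP chromogenic substrate; Benchmarks: no-enzyme high, DMSO-plus-enzyme low.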
PRMT1 inh = PRMT1 methyltransferase inhibitors, primary screen, biochemical, fluorescence polarization; recombinant PRMT1, activity-based probe fluorescence polarization; Protein arginine N-methyltransferase 1 (Homo sapiens), Q99873; inhibition, % at 2.79 µM; AID 652257, 2013; 370,000 compounds, 1.3% hits;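 active means inhibition above about 21% made by adding two undisclosed values, limit read from the data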
GSTO1 confirm = GSTO1 inhibitor hit confirmation, counter-screen for RBBP9 inhibitor project, biochemical, fluorescence polarization, triplicate; inhibition, % at 5.96 µM; recombinant GSTO1, probe fluorescence polarization; 2,400 compounds, 54% hits; shares compounds with GSTO1 inh;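 active means inhibition above the primary screen's cutoff, its mean inhibition plus 3 SD, cut at about 35% in these data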;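 further: loss of polarization as inhibitors block binding of rhodamine sulfonate ester activity probe; 0% = GSTO1 with DMSO and 100% = wells lacking GSTO1 enzyme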
GSTO1 ABPP inh = inhibitors of purified human GSTO1, late-stage follow-up, biochemical, gel ABPP, SE-Rh probe, percent inhibition; shares compounds with GSTO1 inh; recombinant GSTO1, gel ABPP SE-Rh probe fluorescence; inhibition, % at 1 µM; 130 compounds, 30% hits; AID 463110, 2010;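 active means inhibition of the enzyme GSTO1 above about 75%, limit read from the data; inactive means inhibition below that limit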
* = called active by the depositor; . = no result given. Rows were chosen to be rich in hits. Some 2.6% of all compounds tested hit in one or more screens of this group.

SMILES | Apaf-1 inh | PAD4 FP inh | GSTO1 inh | TDP2 absorb | PRMT1 inh | GSTO1 confirm | others
CC(=O)Nc1ccc(Sc2ccccc2C(=O)O)cn1 | 28.1 | -4.4 | 44.3* | 13.3 | 3.0 | 25.5
O=C(CCCn1c(SCC(=O)c2ccc(O)c(O)c2)nc2ccccc2c1=O)NCC1CCCO1 (stereo unspecified) | -3.4 | -4.2 | 43.7* | -0.4 | 6.7 | 9.2
Cc1noc(NS(=O)(=O)c2ccc(NC(=O)CSc3ncccn3)cc2)c1C | 7.0 | 2.4 | 55.0* | 5.3 | 5.1 | 29.2
CCOC(=O)c1sc(N2N=C(C)/C(=C\c3ccc(OCC(=O)OC)cc3)C2=O)nc1C | 20.5 | -10.8 | 38.7* | 2.9 | 1.2 | 13.3
COc1cc2sc(-c3ccccc3OC)c(-c3ccc(OCCN4CCOCC4)cc3)c2cc1OC | 27.2 | 0.2 | . | . | . | .
COc1ccc(NC(=S)c2ccc3ccccc3n2)cc1 | 14.6 | 0.4 | 6.1 | . | . | .
C[C@@H]1CN([C@@H](C)CO)C(=O)CCCn2cc(nn2)CO[C@H]1CN(C)C(=O)C1CC1 | . | . | . | -0.5 | 1.6 | .
Cc1ccccc1NC(=O)C(Cl)=C(Cl)Cl | 4.9 | 1.9 | 43.8* | 13.1 | 2.8 | 24.2
O=C(OCc1cn(Cc2ccc(Cl)cc2)nn1)N1CCCC1 | . | . | . | 2.4 | -4.9 | .
COc1ccc(N(CC2CO2)S(=O)(=O)c2ccccc2)cc1 (stereo unspecified) | -5.7 | 4.9 | 70.0* | 2.2 | 2.4 | 85.5* | GSTO1 ABPP inh=19.0
CC(=O)Nc1ccc2c(c1)CCc1ccccc1-2 | 10.9 | -2.2 | 5.2 | 6.7 | 2.9 | .
COc1ccccc1N(CC1CO1)S(=O)(=O)c1ccc(C)cc1 (stereo unspecified) | -12.1 | 1.5 | 74.7* | -2.6 | -1.1 | 82.6* | GSTO1 ABPP inh=41.0
Cc1ccc(C)c(Sc2ccc(NC(=O)CCl)cc2)c1 | 16.3 | -4.8 | 75.4* | 1.9 | -1.0 | 81.8*
CN1c2ccccc2C(C)(C)C12CC(CCl)=NO2 (stereo unspecified) | 6.3 | -11.1 | 46.1* | . | . | 96.3* | GSTO1 ABPP inh=64.0
COc1ccc(Sc2ccc(/C=C3\C(=O)NN(c4ccccc4)C3=O)o2)cc1 | 6.1 | 0.1 | 42.4* | 2.3 | 5.7 | 58.1*
COc1cc(C2CC(c3cccs3)=NN2C(=O)CCl)ccc1OC(F)F (stereo unspecified) | 22.6 | 2.0 | 93.9* | 9.3 | -2.3 | 96.5*
C#CCCCN([C@@H](CC(C)C)C(=O)OC)S(=O)(=O)c1ccccc1Br | . | . | . | -3.4 | 1.7 | .
COC(=O)CCC(=O)OC1(C)C(=O)C2=CN(CCCCO)C(c3ccc(OC)cc3)=CC2=C(Br)C1=O (stereo unspecified) | 80.2* | 28.0* | 66.5* | . | . | 60.4*
CCCCSc1nc(SCC(=O)NCc2ccco2)c2c3c(sc2n1)COC(C)(CC)C3 (stereo unspecified) | 32.5 | -1.1 | -15.5 | 1.9 | 5.5 | .
COc1ccccc1NC(=O)Cc1nc(CCl)cs1 | 1.9 | -1.1 | 67.6* | -9.6 | 1.6 | 94.6* | GSTO1 ABPP inh=49.0
O=S1(=O)c2ccc(N3CC[C@@H](O)C3)cc2O[C@@H]2CCN1C2 | . | . | . | -2.3 | 2.9 | .
CCCCOc1ccc(-c2nc(SCC(N)=O)n[nH]2)cc1 | 1.1 | -1.5 | -2.2 | -0.8 | -2.3 | .
Cc1cc(C)c(NC(=O)COC(=O)c2ccc([N+](=O)[O-])s2)c(C)c1 | 18.1 | -8.3 | 5.8 | -8.1 | 0.4 | .
CCN(CC)c1ccc(NC(=O)c2cc3c(C)nn(-c4ccccc4)c3s2)cc1 | . | . | . | -7.3 | 1.6 | .
CCN(Cc1cn(Cc2ccccc2)nn1)S(=O)(=O)c1ccccc1Br | . | . | . | 0.3 | 2.9 | .
SMILES | Apaf-1 inh | PAD4 FP inh | GSTO1 inh | TDP2 absorb | PRMT1 inh | GSTO1 confirm | others
COc1ccc(N2CCN(C(=O)Cc3ccc(S(=O)(=O)N4CCOCC4)s3)CC2)cc1 | 2.3 | -2.5 | 6.0 | 2.9 | 0.8 | .
COC(=O)c1ccccc1NC(=O)c1ccccc1SC | 10.6 | -2.4 | 65.8* | -3.1 | 1.9 | 6.3
COc1ccc(C2CC(c3cccs3)=NN2C(=O)CCl)cc1OC (stereo unspecified) | 14.8 | 2.9 | 90.2* | 9.2 | -2.8 | 96.5*
O=S(=O)(c1ccccc1)N(CC1CO1)c1cc(Cl)ccc1Cl (stereo unspecified) | 3.2 | 1.4 | 92.1* | -13.9 | 6.3 | 94.0* | GSTO1 ABPP inh=51.0
COC(=O)C1CN(Cc2ccccc2)CCS(=O)(=O)N1Cc1ccc(F)cc1 (stereo unspecified) | . | . | . | 13.6 | -2.9 | .
Oc1ccc(C=Nc2ccccc2-c2nc3ccccc3[nH]2)c(O)c1 | -6.3 | 1.8 | 7.5 | -0.3 | 0.3 | .
Clc1cc(Cl)cc(CNC2CCC23CCC(c2ccccc2)CC3)c1 (stereo unspecified) | . | . | . | 5.9 | -1.9 | .
O=C(N/N=C/c1ccc(O)c(O)c1O)/C(=C/c1ccc([N+](=O)[O-])cc1)NC(=O)c1ccccc1 | 36.4 | 2.6 | 54.0* | -2.2 | 24.4* | 1.4
COc1ccccc1NC(=O)COc1ccc2c(c1)OCO2 | 12.0 | 0.8 | 7.7 | -2.0 | -0.6 | .
NNC(=O)c1cc(O)c(O)c(O)c1 | 0.6 | -0.5 | 52.1* | -1.5 | 18.3 | 8.1
CCOC(=O)C1CCN(c2cc3c(cc2NC(=O)c2ccccc2Cl)n(C)c(=O)n3C)CC1 | 20.7 | 0.0 | -6.0 | 2.5 | 3.5 | .
Cc1nnc(NC(=O)CN2CCN(Cc3ccccc3)CC2)s1 | 8.8 | 0.6 | 46.0* | -4.1 | -1.3 | 17.6
O=S(=O)(c1cc(O)ccc1O)c1cccc2c(S(=O)(=O)c3cc(O)ccc3O)cccc12 | -16.1 | -4.5 | 64.3* | 3.0 | 11.8 | 12.7
Cc1ccc(S(=O)(=O)N(C(=O)c2ccncc2)c2ccc(OC(=O)c3ccncc3)c3ccccc23)c(C)c1 | 18.2 | -17.7 | 55.2* | . | . | 8.8
CCOC(=O)C1CCN(S(=O)(=O)c2ccc3c(c2)CCCN3C(C)=O)CC1 | 4.7 | 2.0 | -2.1 | 5.0 | -2.5 | .
CN(C)c1ccc(NS(=O)(=O)c2ccc(-c3csnn3)cc2)cc1 | -3.6 | 4.5 | 39.1* | -15.3 | 15.2 | 30.3
NN1C(=O)/C(=C\c2ccco2)SC1=S | -11.6 | 6.4 | 42.5* | 14.4 | 43.2* | 15.9
